# Source: ChEMBL document CHEMBL1148725, “2,2,2-Trichloro-N-({2-[2-(dimethylamino)ethyl]-1,3-dioxo-2,3-dihydro-1H-benzo[de]isoquinolin- 5-yl}carbamoyl)acetamide (UNBS3157), a novel nonhematotoxic naphthalimide derivative with potent antitumor activity” (J Med Chem, 2007)
# pIC50: −log10 of the molar value.
# Experiments:
# Mus musculus [1] = assay: Hematotoxicity in B6D2F1 mouse assessed as WBC count at 20 mg/kg, po; format: organism-based; design: dose 20 mg/kg, route oral; settings: in vivo
# Mus musculus [2] = assay: Hematotoxicity in B6D2F1 mouse assessed as platelet count at 40 mg/kg, po; format: organism-based; design: dose 40 mg/kg, route oral; settings: in vivo
# L1210 [3] = assay: Antitumor activity in L1210 cells xenografted B6D2F1 mouse at 40 mg/kg, ip relative to control; format: functional; settings: route intraperitoneal
# Method in brief: (§1)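 Mice grafted with L1210 leukaemia cells on day 0, then dosed i.p. four times weekly on days 1-4 and 8-11. Five mice per group. Outcome is %T/C, the median survival of treated over control. Kruskal-Wallis test followed by Dunn comparisons against control.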
# A549 = assay: Antiproliferative activity against A549 cells after 72 hrs by MTT assay; format: functional, cell-based, Homo sapiens; settings: a549
# Method in brief: (§2)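 Cells cultured with each compound for three days; growth then read by the MTT colorimetric assay and reported as IC50 (µM).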
# L1210 [4] = assay: Antitumor activity in L1210 cells xenografted B6D2F1 mouse at 20 mg/kg, ip relative to control; format: functional; settings: route intraperitoneal; method in brief: as §1
# HCT-15 = assay: Antiproliferative activity against HCT15 cells after 72 hrs by MTT assay; format: functional, cell-based, Homo sapiens; settings: hct-15; method in brief: as §2
# Mus musculus [5] = assay: Toxicity in B6D2F1 mouse at 120 mg/kg, ip; format: organism-based; design: dose 120 mg/kg, route intraperitoneal; settings: in vivo
# Method in brief: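 Healthy female B6D2F1 mice, 10 per group, dosed i.p. in DMSO/saline (5:95 v/v) three times weekly for five weeks at two levels set relative to MTD; sacrificed 3 days after final dose; platelet, RBC and WBC counted by Coulter counter.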
# L1210 [6] = assay: Antitumor activity in L1210 cells xenografted B6D2F1 mouse at 10 mg/kg, ip relative to control; format: functional; settings: route intraperitoneal; method in brief: as §1
# Mus musculus [7] = assay: Hematotoxicity in B6D2F1 mouse assessed as platelet count at 5 mg/kg, iv; format: organism-based; design: dose 5 mg/kg, route intravenous; settings: in vivo
# Mus musculus [8] = assay: Hematotoxicity in B6D2F1 mouse assessed as WBC count at 10 mg/kg, po; format: organism-based; design: dose 10 mg/kg, route oral; settings: in vivo
# [9] = Antiproliferative activity against U373MG cells after 72 hrs by MTT assay; format: functional, cell-based, Homo sapiens, U-373MG ATCC; settings: u-373mg atcc; method in brief: as §2
# Mus musculus [10] = assay: Hematotoxicity in B6D2F1 mouse assessed as RBC count at 5 mg/kg, iv; format: organism-based; design: dose 5 mg/kg, route intravenous; settings: in vivo
# LoVo = assay: Antiproliferative activity against LoVo cells after 72 hrs by MTT assay; format: functional, cell-based, Homo sapiens; settings: lovo; method in brief: as §2
# Mus musculus [11] = assay: Hematotoxicity in B6D2F1 mouse assessed as WBC count at 5 mg/kg, iv; format: organism-based; design: dose 5 mg/kg, route intravenous; settings: in vivo
# Mus musculus [12] = assay: Hematotoxicity in B6D2F1 mouse assessed as RBC count at 20 mg/kg, po; format: organism-based; design: dose 20 mg/kg, route oral; settings: in vivo
# Mus musculus [13] = assay: Hematotoxicity in B6D2F1 mouse assessed as WBC count at 10 mg/kg, iv; format: organism-based; design: dose 10 mg/kg, route intravenous; settings: in vivo
# L1210 [14] = assay: Antitumor activity in L1210 cells xenografted B6D2F1 mouse at 120 mg/kg, ip relative to control; format: functional; settings: route intraperitoneal; method in brief: as §1
# Mus musculus [15] = assay: Hematotoxicity in ip dosed B6D2F1 mouse assessed as decrease in RBC count; format: organism-based; settings: in vivo
# Method in brief: (§3)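 Healthy female B6D2F1 mice, 10 per group, dosed i.p. three times weekly for five weeks at two dose levels set relative to MTD. Vehicle DMSO/saline 5:95 v/v. Killed 3 days after the last dose; blood platelet, RBC and WBC counts taken with a Coulter counter.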
# L1210 [16] = assay: Antitumor activity in L1210 cells xenografted B6D2F1 mouse at 80 mg/kg, ip relative to control; format: functional; settings: route intraperitoneal; method in brief: as §1
# Mus musculus [17] = assay: Hematotoxicity in ip dosed B6D2F1 mouse assessed as decrease in platelet count; format: organism-based; settings: in vivo; method in brief: as §3
# Mus musculus [18] = assay: Hematotoxicity in B6D2F1 mouse assessed as platelet count at 10 mg/kg, po; format: organism-based; design: dose 10 mg/kg, route oral; settings: in vivo
# MCF7 = assay: Antiproliferative activity against MCF7 cells after 72 hrs by MTT assay; format: functional, cell-based, Homo sapiens; settings: mcf7; method in brief: as §2
# Mus musculus [19] = assay: Hematotoxicity in B6D2F1 mouse assessed as WBC count at 40 mg/kg, po; format: organism-based; design: dose 40 mg/kg, route oral; settings: in vivo
# Mus musculus [20] = assay: Hematotoxicity in B6D2F1 mouse assessed as platelet count at 10 mg/kg, iv; format: organism-based; design: dose 10 mg/kg, route intravenous; settings: in vivo
# Mus musculus [21] = assay: Hematotoxicity in B6D2F1 mouse assessed as RBC count at 10 mg/kg, iv; format: organism-based; design: dose 10 mg/kg; settings: in vivo
# Mus musculus [22] = assay: Hematotoxicity in B6D2F1 mouse assessed as RBC count at 40 mg/kg, po; format: organism-based; design: dose 40 mg/kg, route oral; settings: in vivo
# Mus musculus [23] = assay: Hematotoxicity in B6D2F1 mouse assessed as platelet count at 20 mg/kg, po; format: organism-based; design: dose 20 mg/kg, route oral; settings: in vivo
# [24] = Toxicity in ip dosed B6D2F1 mouse; format: organism-based; settings: in vivo
# Method in brief: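 Acute MTD was set by a single i.p. dose to groups of three healthy female B6D2F1 mice, at 2.5, 5, 10, 20, 40, 80 and 160 mg/kg. The MTD is the dose just below the lowest dose that killed at least one mouse.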
# Mus musculus [25] = assay: Hematotoxicity in B6D2F1 mouse assessed as RBC count at 10 mg/kg, po; format: organism-based; design: dose 10 mg/kg, route oral; settings: in vivo
# [26] = Antiproliferative activity against Hs683 cells after 72 hrs by MTT assay; format: functional, cell-based, Homo sapiens, Hs 683; settings: hs 683; method in brief: as §2
structure (smiles),measurement,setting,value
CN(C)CCN1C(=O)c2cccc3cc(/N=C\c4cc(O)ccc4O)cc(c23)C1=O,Activity,Mus musculus [1],2.17 10^3 /uL
same,Activity,Mus musculus [2],1033 10^3 /uL
same,Activity,L1210 [3],232%
same,pIC50,A549,5.04
same,Activity,L1210 [4],148%
same,pIC50,HCT-15,< 5.00
same,Activity,Mus musculus [5],Toxic
same,Activity,L1210 [6],151%
same,Activity,Mus musculus [7],498 10^3 /uL
same,Activity,Mus musculus [8],2.36 10^3 /uL
same,pIC50,[9],5.11
same,Activity,Mus musculus [10],9.48 10^6 /uL
same,pIC50,LoVo,5.08
same,Activity,Mus musculus [11],3.09 10^3 /uL
same,Activity,Mus musculus [12],9.92 10^6 /uL
same,Activity,Mus musculus [13],3.05 10^3 /uL
same,Activity,L1210 [14],42%
same,Activity,Mus musculus [15],Toxic
same,Activity,L1210 [16],>300%
same,Activity,Mus musculus [17],Toxic
same,Activity,Mus musculus [18],909 10^3 /uL
same,pIC50,MCF7,< 5.00
same,Activity,Mus musculus [19],4.07 10^3 /uL
same,Activity,Mus musculus [20],443 10^3 /uL
same,Activity,Mus musculus [21],9.54 10^6 /uL
same,Activity,Mus musculus [22],7.87 10^6 /uL
same,Activity,Mus musculus [23],1007 10^3 /uL
same,MTD,[24],> 160 mg/kg
same,Activity,Mus musculus [25],10.22 10^6 /uL
same,pIC50,[26],< 5.00
